# Shown are actives, neighbours in structure and some others; about 3.1% of the full set was active somewhere.
# PAX8 inh HTS: inhibitors of PAX8-driven TPO luciferase reporter, primary screen, RMG-I cells, single concentration; inhibition, % at 12.6 µM; 360,000 tested, 1.2% active; SteadyGlo, 24 h;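 active means mean replicate inhibition at least 60% with every replicate also reaching 60%; inconclusive means only one of the two criteria is met; inactive means mean below 60% and not all replicates reaching 60%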;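 further: luciferase light reporting Pax8 driven TPO promoter activity; plate controls were median of neutral control wells for no effect and mitoxantrone controls for full effect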
# Env fusion inh: inhibitors of HIV-1 Env-driven cell-cell fusion, primary screen, HeLa-JRFL effector, CEM21 target cells, luciferase; inhibition, % at 12.3 µM; 360,000 tested, 1.1% active; AID 651610, 2012;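 active means mean replicate inhibition score of at least 50 and every replicate individually at or above 50; inconclusive means only one of the two criteria met; inactive means mean below 50 and not all replicates reaching 50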;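 further: 0% = plate neutral controls and 100% = maraviroc near 300 nM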
# PGC1a acetyl inh: inhibitors of PGC1a acetylation signal, primary screen, cell-based, U2OS, AlphaScreen, inhibitor mode. AlphaScreen anti-acetyl-lysine; with virally co-expressed GCN5 acetyltransferase. inhibition, % at 15.6 µM. 350,000 tested, 0.17% active. AID 651687, 2012;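 active means every replicate shows inhibition of at least 40%; inconclusive means mean inhibition at least 40% but some replicate below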;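 further: 0% = neutral control wells and 100% = positive control wells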
# EWS-Fli inh: EWS/Fli-driven NR0B1 reporter inhibitors, primary screen, A673 cells, NR0B1 luciferase, luminescence, MLPCN library | viability-normalised | inhibition, % at 12.6 µM | 350,000 tested, 0.67% active | AID 651661, 2012;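 active means mean inhibition of at least 50% after viability correction, with every replicate also passing that limit; inconclusive means mean reaches 50% but only one of two replicates passes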;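 further: firefly luciferase signal divided by Alamar Blue viability fluorescence both relative to DMSO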
# FN deposit inh: inhibitors of fibronectin matrix deposition, primary screen, AH1F cells, Alexa488-fibronectin fluorescence, plate reader. AH1F fibroblasts, overnight. inhibition, % at 12.6 µM. 350,000 tested, 0.086% active;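 active means mean inhibition across replicates of 30% or more, regardless of how many single replicates reach that level; inconclusive means mean under 30% yet at least half of replicates reach 30%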;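 further: positive control wells lacked labelled fibronectin entirely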
#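 Assay system: AH1F fibroblasts assembling fluorescent fibronectin matrix; Amount: 10000 AH1F cells per well; Buffer or medium: DMEM, 2% serum; Probe or stimulus: Alexa488-fibronectin, 24 nM final in well; Doses: single compound dose, delivered by pin transfer; Incubation: 1 h adhesion, overnight exposure; Measured by: fluorescence 485/525 nm; Read-out: fibronectin deposition inhibition.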
# FGF22 binding: binders of human FGF22 protein, primary screen, FGF22 synaptogenesis inhibitor project, biophysical, thermal shift, single point; activity (Tm shift, normalised), % at 9.99 µM; recombinant FGF22 thermal shift, SYPRO orange fluorescence; percent of sucrose octasulfate shift, DMSO zero; 340,000 tested, 1.5% active; AID 651658, 2012;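 active means mean Tm shift, scaled 0 neutral to 100 positive control, at about 1.3% or above, every replicate too, limit read from the data; inconclusive means no clear call, values can overlap the other calls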
# Target sequence (Q9HCT0 whole entry, looked up): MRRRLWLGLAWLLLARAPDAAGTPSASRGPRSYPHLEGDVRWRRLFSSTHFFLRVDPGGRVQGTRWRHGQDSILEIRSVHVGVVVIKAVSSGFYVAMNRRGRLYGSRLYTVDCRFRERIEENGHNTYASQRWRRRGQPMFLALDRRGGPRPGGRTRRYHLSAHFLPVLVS
# * hit, by the source's call; i = inactive; ? = inconclusive; / = no result given; [ ] = dose if it differs, or a comment.
SMILES,PAX8 inh HTS,Env fusion inh,PGC1a acetyl inh,EWS-Fli inh,FN deposit inh,FGF22 binding
Cn1c(CN2CCCCC2)nc2cc(NC(=O)c3ccc(Cl)cc3)ccc21,/,78.5*,11.9,/,-2.2,/
C[C@H]1CCCCO[C@H](CN(C)C(=O)CCCN(C)C)[C@@H](C)CN([C@@H](C)CO)C(=O)c2cc(NC(=O)c3ccccc3)ccc2O1,8.7,11.8[16.7 µM],-0.7,-1.2,/,0.1
COc1ccc(OC)c(COC(=O)c2cc([N+](=O)[O-])ccc2N2CCOCC2)c1,24.5,48.1,-3.1,64.6*,15.2,-0.1
CCN1/C(=C/c2cccc[n+]2C)Sc2ccc(OC)cc21,70.7*,20.3,/,37.8,-5.8,-0.2
CCS(=O)(=O)Nc1ccc2c(c1)C(=O)N(C)C[C@H](OC)[C@@H](C)CN(C(=O)COC)[C@H](C)CO2,2.9,10.4[16.7 µM],0.4,-1.7,-8.2,/
COc1ccc(C)c2sc(N(CCN(C)C)C(=O)/C=C/c3cccs3)nc12,26.9,-25.1,14.6,/,4.5,-0.3
CC(C)CC#Cc1ccc2c(c1)O[C@H](CN(C)Cc1ccccc1)[C@H](C)CN([C@@H](C)CO)S2(=O)=O,/,32.7[16.7 µM],48.0*,13.0,2.5,/
COc1ccc(CN(C)C[C@H]2OCCCC[C@@H](C)Oc3ccc(NC(=O)Nc4cccc5ccccc45)cc3C(=O)N([C@@H](C)CO)C[C@H]2C)cc1,10.2,-4.4[16.7 µM],-4.1,?,/,-1.3
CN1c2ccc(-c3ccccc3)cc2[C@H]2[C@H](CCN2S(=O)(=O)c2ccccc2F)[C@H]1CO,26.1,/,-25.3,-5.9,2.4,0.1
c1ccc2c(c1)CCN(C1=Nc3cccc4cccc1c34)C2,-25.2,-30.6,-11.6,-79.6,11.3,43.0*
C[C@H](O)C#Cc1ccc2c(c1)O[C@H](CN(C)Cc1ccc(-c3ccccc3)cc1)[C@H](C)CN([C@@H](C)CO)S2(=O)=O,81.1*,/,-15.4,15.3,/,-0.6
Cc1cccc(OCCNC(=O)c2ccc(Cl)c(S(=O)(=O)NCc3cccnc3)c2)c1,32.7,/,2.3,57.4*,2.7,0.0
CC(C)c1ccc(NC(=O)CSc2nc3ccsc3c(=O)n2Cc2ccc(C(=O)O)cc2)cc1,-2.5,1.9,59.0*,/,-6.8,0.0
CC(C)CN1CCN=C1Nc1ccccc1,-8.6,1.3,3.3,-2.5,-4.1,0.0
CC(C)CC#Cc1ccc2c(c1)O[C@H](CN(C)C(=O)CN(C)C)[C@@H](C)CN([C@H](C)CO)S2(=O)=O,/,2.8[16.7 µM],-0.4,1.6,7.6,0.1
CC(C)C(=O)N1CCN(c2ccc(NC(=O)c3ccc([N+](=O)[O-])o3)cc2Cl)CC1,88.3*,i,30.0,61.2*,36.6*,0.4
C[C@@H]1CCCCO[C@H](CN(C)C(=O)C2CCCCC2)[C@@H](C)CN([C@@H](C)CO)C(=O)c2cc(NS(=O)(=O)c3ccc(F)cc3)ccc2O1,17.0,-61.5[16.7 µM],0.4,9.2,-1.5,-0.1
CCOC(=O)C1(CC2CC2)CCN(Cc2cn[nH]c2-c2cccc(F)c2)CC1,11.2,-9.6,/,3.3,-4.3,44.1*
COc1cccc(/C=C2\SC(=S)N(CCC(=O)NCCc3ccc(O)cc3)C2=O)c1,99.9*,-20.8,16.0,/,-6.9,0.7
CCCCCCCCn1c2c(c(=N)c3ccccc31)CCC2,80.0*,55.5*,23.2,42.2,-6.7,-0.1
CN(C)Cc1cn(CC[C@H]2CC[C@@H](NS(=O)(=O)c3ccc(-c4ccccc4)cc3)[C@H](CO)O2)nn1,0.5,5.3[16.7 µM],-2.1,11.8,-8.5,-0.2
CC(=O)Nc1ccc(C(=O)Nc2nc(-c3ccccn3)cs2)cc1,0.3,12.1,5.0,-12.6,-11.7,43.9*
CC(C)NC(=O)N(C)C[C@@H]1Oc2ccc(NC(=O)C3CCCCC3)cc2CC(=O)N([C@@H](C)CO)C[C@H]1C,10.8,19.6[16.7 µM],/,2.7,/,0.9
COc1cc2c(c(OC)c1OC)-c1ccc(OC)c(=O)cc1[C@@H](NC(C)=O)CC2,95.8*,-58.9,2.6,62.5*,-54.3,-0.1
O=C(O)c1ccc(NC2=C/C(=N/S(=O)(=O)c3cccs3)c3ccccc3C2=O)cc1,36.3,18.1,8.9,0.3,-3.5,0.2
SMILES,PAX8 inh HTS,Env fusion inh,PGC1a acetyl inh,EWS-Fli inh,FN deposit inh,FGF22 binding
CSc1nnc2c(n1)OC(c1ccccn1)N(C(C)=O)c1ccccc1-2 (centres undefined),7.3,-15.2,/,-0.3,0.5,43.4*
CC(C)(C)c1ccc(-c2noc(CCC(=O)NCC3CCCO3)n2)cc1 (centres undefined),/,75.0*,-14.9,/,-3.5,/
Cc1ccc(CCC(=O)Nc2ccc(Cl)cc2)o1,-25.4,-39.6,71.7*,-27.8,2.4,-0.1
CN(C)CCCn1c(SCC(=O)N2c3ccccc3Sc3ccccc32)nc2ccccc2c1=O,4.5,-2.1,-10.7,54.5*,-2.3,-0.3
CC(C)C#Cc1cnc2c(c1)C(=O)N([C@H](C)CO)C[C@@H](C)[C@H](CN(C)C(=O)c1ccccn1)O2,/,3.6[16.7 µM],-1.0,-4.1,-7.3,0.1
CCOC(=O)CCc1ccc(NC(=O)/C=C/c2ccc([N+](=O)[O-])o2)cc1,40.3,-314.6,/,50.9*,2.6,-0.1
Cc1noc(C)c1S(=O)(=O)Nc1ccc2c(c1)C(=O)N([C@@H](C)CO)C[C@H](C)[C@@H](CN(C)Cc1ccc(Cl)c(Cl)c1)OCCCC[C@H](C)O2,15.8,/,11.8,-5.6,/,0.0
CN(C(=O)CS(=O)(=O)Cc1ccccc1Cl)c1ccccc1,17.1,3.9,-2.2,1.4,1.2,43.3*
CO[C@H]1CN(C)C(=O)c2cc(NC(=O)C3CCOCC3)ccc2OC[C@H](C)N(Cc2nccs2)C[C@@H]1C,-7.4,/,-4.1,-4.1,-5.0,-0.1
CCC(=O)N1[C@H](CO)[C@@H](c2ccc(/C=C/c3ccccc3)cc2)C12CN(S(C)(=O)=O)C2,-2.3,/,-18.2,-2.9,3.7,-0.8
O=C(NCc1ccco1)c1ccc(S(=O)(=O)N2CCCCC2)cc1,-10.8,6.0,/,13.5,-3.5,43.6*
CO[C@@H]1CN(C)C(=O)c2cc(NC(=O)NC3CCCC3)ccc2OC[C@H](C)N(CC2CC2)C[C@@H]1C,0.4,/,-7.9,/,-6.9,/
Cc1cc(C)n2nc(C(=O)OCC(=O)c3c[nH]c4ccccc34)nc2n1,18.4,12.4,/,11.4,0.4,43.8*

# Screening results deposited in PubChem by Broad Institute.
